Source: ChEMBL document CHEMBL1131193, “Selective tight binding inhibitors of trypanosomal glyceraldehyde-3-phosphate dehydrogenase via structure-based drug design” (J Med Chem, 1998)

What was measured:
[1] = Inhibitory activity was measured for Glyceraldehyde-3-phosphate dehydrogenase (GAPDH) in Leishmania. mexicana.
[2] = Inhibitory activity measured for Glyceraldehyde-3-phosphate dehydrogenase (GAPDH) in Leishmania. mexicana
How it was run: (§1)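 Recombinant glycosomal GAPDH of L. mexicana, T. cruzi or T. brucei; human enzyme from erythrocytes. NADH formation followed at 340 nm, 21 °C, in 0.1 M triethanolamine-HCl pH 7.6 with DTT, NaN3, MgSO4, EDTA, 10 mM K2HPO4, 0.8 mM glyceraldehyde-3-phosphate, 0.19 mM NAD+, 5% DMSO. Reaction started with enzyme. IC50 from 0–1 min initial rates at ≥5 inhibitor levels versus DMSO control.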

[3] = test system: GAPDH (Leishmania mexicana); experiment: Inhibitory activity was measured for Glyceraldehyde-3-phosphate dehydrogenase (up to 10 mM
[4] = Inhibitory activity was measured for Glyceraldehyde-3-phosphate dehydrogenase in Trypanosoma cruzi.; how it was run: as §1
[5] = Inhibitory activity was measured for Glyceraldehyde-3-phosphate dehydrogenase in Trypanosoma brucei; how it was run: as §1
[6] = target: Glyceraldehyde-3-phosphate dehydrogenase (Homo sapiens, UniProt P04406); experiment: Inhibitory activity was measured for Glyceraldehyde-3-phosphate dehydrogenase in human(erythrocytes); type: cell-based; how it was run: as §1
[7] = test system: GAPDH (Leishmania mexicana); experiment: Inhibitory activity was measured for Glyceraldehyde-3-phosphate dehydrogenase (up to 10 mM; remark: listed apart in the source

Chain of Glyceraldehyde-3-phosphate dehydrogenase (P04406 whole entry): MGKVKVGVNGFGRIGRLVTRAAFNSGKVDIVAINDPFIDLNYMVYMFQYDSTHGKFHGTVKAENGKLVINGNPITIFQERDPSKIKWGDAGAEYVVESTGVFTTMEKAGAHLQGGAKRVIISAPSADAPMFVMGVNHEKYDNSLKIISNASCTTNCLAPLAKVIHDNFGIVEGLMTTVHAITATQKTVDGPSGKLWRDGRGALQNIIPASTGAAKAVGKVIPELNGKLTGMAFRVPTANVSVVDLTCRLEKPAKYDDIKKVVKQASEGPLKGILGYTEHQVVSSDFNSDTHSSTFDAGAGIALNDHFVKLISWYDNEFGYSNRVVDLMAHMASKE

| IC50 [2] [µM] | Compound | further results |
| --- | --- | --- |
| – | CC(C)CCNc1ncnc2c1ncn2[C@@H]1O[C@H](CO)[C@@H](O)[C@H]1O | IC50 [1]: 3700 µM |
| 150 | OC[C@H]1O[C@@H](n2cnc3c(NCc4cccc5ccccc45)ncnc32)[C@H](O)[C@@H]1O | – |
| 1800 | OC[C@H]1O[C@@H](n2cnc3c(NC4CCCCCC4)ncnc32)[C@H](O)[C@@H]1O | – |
| 3100 | Nc1ccc(CNc2ncnc3c2ncn3[C@@H]2O[C@H](CO)[C@@H](O)[C@H]2O)cc1 | – |
| – | CC(C)Nc1ncnc2c1ncn2[C@@H]1O[C@H](CO)[C@@H](O)[C@H]1O | IC50 [3]: Not Active |
| 800 | COc1cccc(C(=O)N[C@@H]2[C@H](O)[C@@H](CO)O[C@H]2n2cnc3c(N)ncnc32)c1 | – |
| 250 | Nc1ncnc2c1ncn2[C@@H]1O[C@H](CO)[C@@H](O)[C@H]1NC(=O)c1cc(O)c(O)c(O)c1 | – |
| 850 | Nc1ncnc2c1ncn2[C@@H]1O[C@H](CO)[C@@H](O)[C@H]1NC(=O)c1cccc(O)c1 | – |
| 600 | COc1cccc(C(=O)N[C@@H]2[C@H](O)[C@@H](CO)O[C@H]2n2cnc3c(N)ncnc32)c1O | – |
| 500 | COc1cc(C(=O)N[C@@H]2[C@H](O)[C@@H](CO)O[C@H]2n2cnc3c(N)ncnc32)ccc1O | – |
| 4 | COc1cccc(C(=O)N[C@@H]2[C@H](O)[C@@H](CO)O[C@H]2n2cnc3c(NCc4ccccc4C)ncnc32)c1 | IC50 [4]: 30 µM; IC50 [5]: 30 µM; IC50 [6]: > 270 µM |
| 16 | COc1cccc(C(=O)N[C@@H]2[C@H](O)[C@@H](CO)O[C@H]2n2cnc3c(NCc4ccccc4)ncnc32)c1 | IC50 [4]: 159 µM; IC50 [5]: 220 µM; IC50 [6]: > 530 µM |
| 5.5 | COc1cccc(C(=O)N[C@@H]2[C@H](O)[C@@H](CO)O[C@H]2n2cnc3c(NCc4cccc(C)c4C)ncnc32)c1 | – |
| 25 | COc1cccc(C(=O)N[C@@H]2[C@H](O)[C@@H](CO)O[C@H]2n2cnc3c(NCc4cc(C)ccc4C)ncnc32)c1 | – |
| 650 | Nc1ncnc2c1ncn2[C@@H]1O[C@H](CO)[C@@H](O)[C@H]1NC(=O)c1cc(O)cc(O)c1 | – |
| 25 | COc1cccc(C(=O)N[C@@H]2[C@H](O)[C@@H](CO)O[C@H]2n2cnc3c(NCc4ccccc4OC)ncnc32)c1 | – |

| IC50 [2] [µM] | Compound | further results |
| --- | --- | --- |
| 1200 | COc1cccc(C(=O)N[C@@H]2[C@H](O)[C@@H](CO)O[C@H]2n2cnc3c(NC(=O)C(C)C)ncnc32)c1 | – |
| 360 | OC[C@H]1O[C@@H](n2cnc3c(NC4CCCc5ccccc54)ncnc32)[C@H](O)[C@@H]1O (some centres not stated) | – |
| 700 | Cc1cccc(CNc2ncnc3c2ncn3[C@@H]2O[C@H](CO)[C@@H](O)[C@H]2O)c1 | – |
| – | CCCCCNc1ncnc2c1ncn2[C@@H]1O[C@H](CO)[C@@H](O)[C@H]1O | IC50 [7]: Not Active |
| – | CC(C)(C)Nc1ncnc2c1ncn2C1O[C@H](CO)[C@@H](O)[C@H]1O (some centres not stated) | IC50 [7]: Not Active |
| – | CCCC(C)Nc1ncnc2c1ncn2C1O[C@H](CO)[C@@H](O)[C@H]1O (some centres not stated) | IC50 [7]: Not Active |
| 240 | OC[C@H]1OC(n2cnc3c(NC(c4ccccc4)c4ccccc4)ncnc32)[C@H](O)[C@@H]1O (some centres not stated) | – |
| 3400 | CC(CO)CCNc1ncnc2c1ncn2C1O[C@H](CO)[C@@H](O)[C@H]1O (some centres not stated) | – |
| > 5400 | CCC(C)CNc1ncnc2c1ncn2C1O[C@H](CO)[C@@H](O)[C@H]1O (some centres not stated) | – |
| 340 | OCc1ccccc1Sc1ccccc1CNc1ncnc2c1ncn2C1O[C@H](CO)[C@@H](O)[C@H]1O (some centres not stated) | – |
| 50000 | Nc1ncnc2c1ncn2[C@@H]1O[C@H](CO)[C@@H](O)[C@H]1O [ADENOSINE] | – |
| 700 | Cc1ccccc1CNc1ncnc2c1ncn2[C@@H]1O[C@H](CO)[C@@H](O)[C@H]1O [METRIFUDIL] | – |
| 4200 | OC[C@H]1O[C@@H](n2cnc3c(NCc4ccccc4)ncnc32)[C@H](O)[C@@H]1O [N6-BENZYLADENOSINE] | – |
| > 5000 | OC[C@H]1O[C@@H](n2cnc3c(NC4CCCC4)ncnc32)[C@H](O)[C@@H]1O [N6-CYCLOPENTYLADENOSINE] | – |
| > 5000 | CC(C)=CCNc1ncnc2c1ncn2[C@@H]1O[C@H](CO)[C@@H](O)[C@H]1O [RIBOPRINE] | – |
